ChEMBL document CHEMBL1127734, “Selective ligands for rat A3 adenosine receptors: structure-activity relationships of 1,3-dialkylxanthine 7-riboside derivatives” (J Med Chem, 1994)

Key:
[1] = target: T1, Adenosine receptor A1 (Rattus norvegicus, UniProt P25099); assay: Tested for the displacement of specific [3H]PIA in rat brain membranes of A1 receptor; assay type: cell membranes
T1 sequence (P25099 whole entry): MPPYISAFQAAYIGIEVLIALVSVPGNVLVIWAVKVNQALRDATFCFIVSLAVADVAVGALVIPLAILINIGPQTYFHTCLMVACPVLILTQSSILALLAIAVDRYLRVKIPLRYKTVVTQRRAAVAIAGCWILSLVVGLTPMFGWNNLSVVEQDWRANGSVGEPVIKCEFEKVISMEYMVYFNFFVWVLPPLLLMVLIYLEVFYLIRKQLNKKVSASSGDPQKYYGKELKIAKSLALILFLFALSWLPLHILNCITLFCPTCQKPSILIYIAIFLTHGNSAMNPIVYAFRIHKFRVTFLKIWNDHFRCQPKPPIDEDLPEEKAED

[2] = target: Adenosine receptor A2a (Rattus norvegicus, UniProt P30543); assay: Displacement of specific [3H]- CGS-21680 in rat striatal membranes A2a receptor; assay type: cell membranes, Membrane
Method in brief: (§1)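 Rat striatal membranes; [3H]CGS 21680 binding at A2a receptors. Adenosine deaminase (3 units/mL) present during membrane preparation, which includes a 30 °C, 30 min incubation, and during radioligand incubation.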

[3] = target: T2, Adenosine receptor A3 (Rattus norvegicus, UniProt P28647); assay: Displacement of specific [125]AB-MECA binding in membranes of CHO cells stably transfected with the rat A3-cDNA; assay type: cell membranes
T2 sequence (P28647 whole entry): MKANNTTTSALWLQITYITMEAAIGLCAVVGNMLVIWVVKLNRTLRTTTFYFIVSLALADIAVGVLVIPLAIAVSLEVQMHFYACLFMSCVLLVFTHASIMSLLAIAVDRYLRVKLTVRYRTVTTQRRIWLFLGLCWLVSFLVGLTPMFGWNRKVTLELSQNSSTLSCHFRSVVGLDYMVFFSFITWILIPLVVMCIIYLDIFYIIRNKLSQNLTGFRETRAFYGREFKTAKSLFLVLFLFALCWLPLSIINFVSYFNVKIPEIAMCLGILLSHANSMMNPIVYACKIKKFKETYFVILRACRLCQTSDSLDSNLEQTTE

[4] = target: Adenosine receptors; A1 & A3 (Rattus norvegicus) (UniProt P25099+P28647); assay: Selectivity ratio (Ki's)for A1 and A3 receptors in rat brain; assay type: tissue-based
Method in brief: (§2)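 Ratio of Ki values from rat A1 (cortical, [3H]PIA) or A2a (striatal, [3H]CGS 21680) binding over Ki from rat A3 binding ([125I]AB-MECA, CHO membranes). Where one value is only a percent displacement, a conservative boundary estimate of the ratio is given.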

[5] = target: Adenosine receptor A2a and A3 (Rattus norvegicus) (UniProt P30543+P28647); assay: Selectivity for A2a and A3 receptors in rat brain as ratio of Ki; assay type: tissue-based; method in brief: as §2
[6] = target: Adenosine receptor A2a (Rattus norvegicus) (UniProt P30543); assay: Displacement of [3H]CGS-21680 from A2a receptor of rat striatal membrane at 10e-4 M; method in brief: as §1
[7] = target: Adenosine receptor A2a (Rattus norvegicus) (UniProt P30543); assay: Displacement of specific [3H]- CGS-21680 in rat striatal membranes A2a receptor at 10e-4 M concentration; assay type: cell membranes; conditions: Membrane
[8] = target: Adenosine receptor A2a (Rattus norvegicus) (UniProt P30543); assay: Displacement of [3H]- CGS-21680 from A2a receptor of rat striatal membrane at 3*10e-4 M; method in brief: as §1
[9] = target: Adenosine receptor A2a (Rattus norvegicus) (UniProt P30543); assay: Displacement of [3H]CGS-21680 from A2a receptor of rat striatal membrane at 10e-5 M; method in brief: as §1
[10] = target: T3, Adenosine receptor A1 (Rattus norvegicus) (UniProt P25099); assay: Percent displacement of [3H]PIA from A1 receptor of rat brain membrane at 10e-4 M
T3 sequence (whole entry): T1 sequence (P25099 whole entry)
Method in brief: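 A1 receptor binding in rat cortical membranes with [3H]-(R)-PIA. Adenosine deaminase (3 units/mL) present during membrane preparation, which includes a 30 °C, 30 min incubation, and during radioligand incubation. Result given as displacement of specific binding, as Ki or as percent displacement at the stated concentration.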

Chain of Adenosine receptor A2a and A3 (Rattus norvegicus) (P30543 whole entry, looked up, one chain of several): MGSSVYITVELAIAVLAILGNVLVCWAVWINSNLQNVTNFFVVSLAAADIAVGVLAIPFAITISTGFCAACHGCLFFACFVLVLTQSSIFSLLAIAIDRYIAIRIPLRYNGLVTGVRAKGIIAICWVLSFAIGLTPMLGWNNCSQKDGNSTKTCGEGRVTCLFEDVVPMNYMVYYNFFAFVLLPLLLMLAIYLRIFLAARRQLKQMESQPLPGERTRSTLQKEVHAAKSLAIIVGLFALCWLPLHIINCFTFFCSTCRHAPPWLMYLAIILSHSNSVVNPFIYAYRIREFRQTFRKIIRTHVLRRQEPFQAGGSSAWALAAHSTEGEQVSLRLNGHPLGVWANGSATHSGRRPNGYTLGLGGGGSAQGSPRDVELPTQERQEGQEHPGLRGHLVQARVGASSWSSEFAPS
Chain of Adenosine receptor A2a (Rattus norvegicus) (P30543 whole entry): as the sequence (P30543 whole entry, looked up, one chain of several) above
Chain of Adenosine receptor A2a (P30543 whole entry): as the sequence (P30543 whole entry, looked up, one chain of several) above

SMILES: CCCCn1c(=O)c2c(ncn2C2O[C@H](C(=O)N(C)C)[C@@H](O)[C@H]2O)n(CCCC)c1=O (some centres not stated)
- Ki [1]: 9.1 µM
- Ki [2]: 53.5 µM
- Ki [3]: 228 µM
- Selectivity ratio [4]: 0.04
- Selectivity ratio [5]: 0.23

SMILES: Cn1c(=O)c2c(ncn2C2O[C@H](CO)[C@@H](O)[C@H]2O)n(C)c1=O (some centres not stated)
- Ki [1]: 27 µM
- Ki [3]: 89.4 µM
- inhibition [6]: 2%
- Selectivity ratio [4]: 0.3
- Selectivity ratio [5]: > 1

SMILES: CCCn1c(=O)c2c(ncn2C2O[C@H](CO)[C@@H](O)[C@H]2O)n(CCC)c1=O (some centres not stated)
- Ki [1]: 15.9 µM
- Ki [3]: 81.2 µM
- inhibition [7]: 32%
- Selectivity ratio [4]: 0.2
- Selectivity ratio [5]: > 1

SMILES: CCCCCn1c(=O)c2c(ncn2C2O[C@H](C(=O)NC)[C@@H](O)[C@H]2O)n(CCCCC)c1=O (some centres not stated)
- Ki [3]: 2.63 µM
- inhibition [7]: 2%
- Selectivity ratio [4]: 4.3
- Selectivity ratio [5]: > 1

SMILES: CCCCn1c(=O)c2c(ncn2C2O[C@H](C(=O)NCC)[C@@H](O)[C@H]2O)n(CCCC)c1=O (some centres not stated)
- Ki [1]: 6.21 µM
- Ki [2]: 38.1 µM
- Ki [3]: 0.602 µM
- Selectivity ratio [4]: 10
- Selectivity ratio [5]: 63

SMILES: CCCCn1c(=O)c2c(ncn2C2O[C@H](CO)[C@@H](O)[C@H]2O)n(CCCC)c1=O (some centres not stated)
- Ki [1]: 4.19 µM
- Ki [2]: 19.5 µM
- Ki [3]: 6.03 µM
- Selectivity ratio [4]: 0.69
- Selectivity ratio [5]: 3.2

SMILES: CCCCn1c(=O)c2c(ncn2C2O[C@H](C(=O)OC)[C@@H](O)[C@H]2O)n(CCCC)c1=O (some centres not stated)
- Ki [1]: 3.72 µM
- Ki [3]: 3.23 µM
- inhibition [8]: 0%
- Selectivity ratio [4]: 1.2
- Selectivity ratio [5]: > 1

SMILES: CCCCn1c(=O)c2c(ncn2C2O[C@H](CO)[C@@H](O)[C@H]2O)n(Cc2ccccc2)c1=O (some centres not stated)
- Ki [1]: 2.19 µM
- Ki [2]: 8.67 µM
- Ki [3]: 12.9 µM
- Selectivity ratio [4]: 0.17
- Selectivity ratio [5]: 0.67

SMILES: CCCCCCn1c(=O)c2c(ncn2C2O[C@H](CO)[C@@H](O)[C@H]2O)n(CCCCCC)c1=O (some centres not stated)
- Ki [1]: 9.75 µM
- Ki [3]: 43 µM
- inhibition [9]: 7.8%
- Selectivity ratio [4]: 0.23

SMILES: CCCCn1c(=O)c2c(ncn2C2O[C@H](C(N)=O)[C@@H](O)[C@H]2O)n(CCCC)c1=O (some centres not stated)
- Ki [2]: 54.9 µM
- Ki [3]: 15.3 µM
- Selectivity ratio [4]: 0.2
- Selectivity ratio [5]: 3.6

SMILES: CCCCn1c(=O)c2c(ncn2C2O[C@H](CO)[C@@H](O)[C@H]2O)n(CCCC)c1=S (some centres not stated)
- Ki [1]: 2.25 µM
- Ki [2]: 4.25 µM
- Ki [3]: 1.4 µM
- Selectivity ratio [4]: 1.6
- Selectivity ratio [5]: 3

SMILES: COc1nc2c(c(=O)n(C)c(=O)n2C)n1C1O[C@H](CO)[C@@H](O)[C@H]1O (some centres not stated)
- Ki [3]: 0.074 µM
- inhibition [10]: 21%
- inhibition [7]: 4%
- Selectivity ratio [4]: > 1
- Selectivity ratio [5]: > 1

SMILES: CCCCCn1c(=O)c2c(ncn2C2O[C@H](CO)[C@@H](O)[C@H]2O)n(CCCCC)c1=O (some centres not stated)
- Ki [1]: 8.79 µM
- Ki [2]: 47.3 µM
- Ki [3]: 4.81 µM
- Selectivity ratio [4]: 1.8
- Selectivity ratio [5]: 9.8

SMILES: CCCCCCn1c(=O)c2c(ncn2C2O[C@H](C(=O)NC)[C@@H](O)[C@H]2O)n(CCCCCC)c1=O (some centres not stated)
- Ki [1]: 30.8 µM
- Ki [3]: 10.3 µM
- inhibition [7]: 0%
- Selectivity ratio [4]: 3
- Selectivity ratio [5]: > 10
